Where “and” joins values, the source holds several entries; their conditions need not be identical. Equal entries are not always repeated.
What was measured:
Assay type in all cases: toxicity, cell-based
[1] = tested on: Fibroblast; assay: Multiplex assay against human fibroblast
Summary of the method: (§1)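 Values for tubulin, mitochondrial-mass and membrane-permeability phenotypes are per cents of cells with healthy nuclei. These cells were identified by CellPathfinder machine-learning gating of live cells that had been stained at seeding with Hoechst33342, BioTracker Green Microtubule Cytoskeleton Dye, MitoTracker Red and Annexin V Alexa Fluor 680 and imaged on a CQ1 microscope at 37°C and 5% CO2 after compound addition. The gating first set Hoechst high-intensity objects apart from normal cells, then split normal cells into healthy, pyknosed or fragmented nuclei, and pyknosed cells into mitotic or apoptotic.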

[2] = tested on: HEK-293T; assay: Multiplex assay against HEK293T; conditions: human; summary of the method: as §1
[3] = tested on: U2OS; assay: Multiplex assay against U2OS; conditions: human; summary of the method: as §1
[4] = 12 h, 1 µM, compound concentration 1 uM
[5] = 12 h, 10 µM, compound concentration 10 uM
[6] = 24 h, 1 µM, compound concentration 1 uM
[7] = 24 h, 10 µM, compound concentration 10 uM
[8] = 48 h, 1 µM, compound concentration 1 uM
[9] = 48 h, 10 µM, compound concentration 10 uM

SMILES: CSc1nc(NC2CCCC2)c([N+](=O)[O-])c(NC2CCCC2)n1 [GS-39783]
- Population Apoptotic (%) [1, 4]: 50% and 39%
- Population Fragmented Nuclei (%) [1, 4]: 16% and 28%
- Population Healthy Nuclei (%) [1, 4]: 66% and 46%
- Population Hoechst High Intensity Objects (%) [1, 4]: 3% and 5%
- Population Membrane Permeable-Phenotype (%) [1, 4]: 2% and 10%
- Population Mitochondria Different-Phenotype (%) [1, 4]: 6% and 10%
- Population Mitotic Cells (%) [1, 4]: 50% and 60%
- Population Normal (%) [1, 4]: 96% and 94%
- Population Pyknosed Nuclei (%) [1, 4]: 16% and 25%
- Population Tubulin-Different-Phenotype (%) [1, 4]: 29% and 57%
- Total Cell Count [1, 4]: 137 and 135
- Population Apoptotic (%) [1, 5]: 54% and 36%
- Population Fragmented Nuclei (%) [1, 5]: 16% and 25%
- Population Healthy Nuclei (%) [1, 5]: 62% and 52%
- Population Hoechst High Intensity Objects (%) [1, 5]: 5% and 6%
- Population Membrane Permeable-Phenotype (%) [1, 5]: 0% and 4%
- Population Mitotic Cells (%) [1, 5]: 45% and 63%
- Population Normal (%) [1, 5]: 94% and 93%
- Population Pyknosed Nuclei (%) [1, 5]: 21%
- Population Tubulin-Different-Phenotype (%) [1, 5]: 39% and 70%
- Total Cell Count [1, 5]: 184 and 165
- Population Apoptotic (%) [1, 6]: 30% and 32%
- Population Fragmented Nuclei (%) [1, 6]: 12% and 31%
- Population Healthy Nuclei (%) [1, 6]: 69% and 44%
- Population Hoechst High Intensity Objects (%) [1, 6]: 2%
- Population Membrane Permeable-Phenotype (%) [1, 6]: 3% and 10%
- Population Mitochondria Different-Phenotype (%) [1, 6]: 4% and 12%
- Population Mitotic Cells (%) [1, 6]: 69% and 67%
- Population Normal (%) [1, 6]: 97%
- Population Pyknosed Nuclei (%) [1, 6]: 17% and 23%
- Population Tubulin-Different-Phenotype (%) [1, 6]: 27% and 60%
- Total Cell Count [1, 6]: 132 and 133
- Population Apoptotic (%) [1, 7]: 58% and 36%
- Population Fragmented Nuclei (%) [1, 7]: 17% and 25%
- Population Healthy Nuclei (%) [1, 7]: 65% and 52%
- Population Hoechst High Intensity Objects (%) [1, 7]: 2% and 7%
- Population Membrane Permeable-Phenotype (%) [1, 7]: 0% and 6%
- Population Mitochondria Different-Phenotype (%) [1, 7]: 4% and 10%
- Population Mitotic Cells (%) [1, 7]: 41% and 63%
- Population Normal (%) [1, 7]: 97% and 92%
- Population Pyknosed Nuclei (%) [1, 7]: 17% and 21%
- Population Tubulin-Different-Phenotype (%) [1, 7]: 33% and 57%
- Total Cell Count [1, 7]: 172 and 164
- Population Apoptotic (%) [1, 8]: 70% and 33%
- Population Fragmented Nuclei (%) [1, 8]: 22% and 41%
- Population Healthy Nuclei (%) [1, 8]: 69% and 44%
- Population Hoechst High Intensity Objects (%) [1, 8]: 4% and 3%
- Population Mitochondria Different-Phenotype (%) [1, 8]: 5% and 14%
- Population Mitotic Cells (%) [1, 8]: 30% and 66%
- Population Normal (%) [1, 8]: 95% and 96%
- Population Pyknosed Nuclei (%) [1, 8]: 7% and 14%
- Population Tubulin-Different-Phenotype (%) [1, 8]: 29% and 60%
- Total Cell Count [1, 8]: 134 and 129
- Population Apoptotic (%) [1, 9]: 66% and 60%
- Population Fragmented Nuclei (%) [1, 9]: 19% and 40%
- Population Healthy Nuclei (%) [1, 9]: 65% and 46%
- Population Hoechst High Intensity Objects (%) [1, 9]: 2% and 6%
- Population Membrane Permeable-Phenotype (%) [1, 9]: 1% and 6%
- Population Mitochondria Different-Phenotype (%) [1, 9]: 5% and 7%
- Population Mitotic Cells (%) [1, 9]: 33% and 40%
- Population Normal (%) [1, 9]: 97% and 93%
- Population Pyknosed Nuclei (%) [1, 9]: 14% and 13%
- Population Tubulin-Different-Phenotype (%) [1, 9]: 41% and 60%
- Total Cell Count [1, 9]: 168 and 193
- Population Apoptotic (%) [2, 4]: 45% and 40%
- Population Fragmented Nuclei (%) [2, 4]: 11% and 3%
- Population Healthy Nuclei (%) [2, 4]: 74% and 85%
- Population Hoechst High Intensity Objects (%) [2, 4]: 8% and 4%
- Population Membrane Permeable-Phenotype (%) [2, 4]: 0%
- Population Mitochondria Different-Phenotype (%) [2, 4]: 41% and 68%
- Population Mitotic Cells (%) [2, 4]: 54% and 59%
- Population Normal (%) [2, 4]: 91% and 95%
- Population Pyknosed Nuclei (%) [2, 4]: 14% and 11%
- Population Tubulin-Different-Phenotype (%) [2, 4]: 30% and 27%
- Total Cell Count [2, 4]: 346 and 301
- Population Apoptotic (%) [2, 5]: 29% and 40%
- Population Fragmented Nuclei (%) [2, 5]: 6% and 5%
- Population Healthy Nuclei (%) [2, 5]: 81% and 84%
- Population Hoechst High Intensity Objects (%) [2, 5]: 6% and 5%
- Population Membrane Permeable-Phenotype (%) [2, 5]: 0%
- Population Mitochondria Different-Phenotype (%) [2, 5]: 50% and 68%
- Population Mitotic Cells (%) [2, 5]: 70% and 60%
- Population Normal (%) [2, 5]: 93% and 94%
- Population Pyknosed Nuclei (%) [2, 5]: 12% and 10%
- Population Tubulin-Different-Phenotype (%) [2, 5]: 40% and 29%
- Total Cell Count [2, 5]: 449 and 406
- Population Apoptotic (%) [2, 6]: 30% and 38%
- Population Fragmented Nuclei (%) [2, 6]: 12% and 7%
- Population Healthy Nuclei (%) [2, 6]: 76% and 84%
- Population Hoechst High Intensity Objects (%) [2, 6]: 7% and 8%
- Population Membrane Permeable-Phenotype (%) [2, 6]: 0%
- Population Mitochondria Different-Phenotype (%) [2, 6]: 25% and 51%
- Population Mitotic Cells (%) [2, 6]: 69% and 61%
- Population Normal (%) [2, 6]: 92% and 91%
- Population Pyknosed Nuclei (%) [2, 6]: 11% and 7%
- Population Tubulin-Different-Phenotype (%) [2, 6]: 19%
- Total Cell Count [2, 6]: 492 and 360
- Population Apoptotic (%) [2, 7]: 27% and 37%
- Population Fragmented Nuclei (%) [2, 7]: 11% and 8%
- Population Healthy Nuclei (%) [2, 7]: 78% and 83%
- Population Hoechst High Intensity Objects (%) [2, 7]: 5% and 6%
- Population Membrane Permeable-Phenotype (%) [2, 7]: 1% and 0%
- Population Mitochondria Different-Phenotype (%) [2, 7]: 30% and 52%
- Population Mitotic Cells (%) [2, 7]: 72% and 62%
- Population Normal (%) [2, 7]: 94% and 93%
- Population Pyknosed Nuclei (%) [2, 7]: 10% and 7%
- Population Tubulin-Different-Phenotype (%) [2, 7]: 30% and 28%
- Total Cell Count [2, 7]: 553 and 474
- Population Apoptotic (%) [2, 8]: 35% and 30%
- Population Fragmented Nuclei (%) [2, 8]: 15% and 13%
- Population Healthy Nuclei (%) [2, 8]: 74% and 77%
- Population Hoechst High Intensity Objects (%) [2, 8]: 3% and 6%
- Population Membrane Permeable-Phenotype (%) [2, 8]: 1% and 0%
- Population Mitochondria Different-Phenotype (%) [2, 8]: 22% and 32%
- Population Mitotic Cells (%) [2, 8]: 64% and 69%
- Population Normal (%) [2, 8]: 96% and 93%
- Population Pyknosed Nuclei (%) [2, 8]: 9% and 8%
- Population Tubulin-Different-Phenotype (%) [2, 8]: 22% and 24%
- Total Cell Count [2, 8]: 775 and 505
- Population Apoptotic (%) [2, 9]: 17% and 30%
- Population Fragmented Nuclei (%) [2, 9]: 14% and 13%
- Population Healthy Nuclei (%) [2, 9]: 78% and 77%
- Population Hoechst High Intensity Objects (%) [2, 9]: 3% and 5%
- Population Membrane Permeable-Phenotype (%) [2, 9]: 1% and 0%
- Population Mitochondria Different-Phenotype (%) [2, 9]: 27% and 35%
- Population Mitotic Cells (%) [2, 9]: 82% and 69%
- Population Normal (%) [2, 9]: 96% and 94%
- Population Pyknosed Nuclei (%) [2, 9]: 7% and 8%
- Population Tubulin-Different-Phenotype (%) [2, 9]: 21%
- Total Cell Count [2, 9]: 856 and 647
- Population Apoptotic (%) [3, 4]: 82% and 80%
- Population Fragmented Nuclei (%) [3, 4]: 25% and 18%
- Population Healthy Nuclei (%) [3, 4]: 66% and 76%
- Population Hoechst High Intensity Objects (%) [3, 4]: 2% and 3%
- Population Membrane Permeable-Phenotype (%) [3, 4]: 4%
- Population Mitochondria Different-Phenotype (%) [3, 4]: 3% and 0%
- Population Mitotic Cells (%) [3, 4]: 17% and 20%
- Population Normal (%) [3, 4]: 97% and 96%
- Population Pyknosed Nuclei (%) [3, 4]: 8% and 5%
- Population Tubulin-Different-Phenotype (%) [3, 4]: 1%
- Total Cell Count [3, 4]: 209 and 96
- Population Apoptotic (%) [3, 5]: 88% and 100%
- Population Fragmented Nuclei (%) [3, 5]: 30% and 19%
- Population Healthy Nuclei (%) [3, 5]: 63% and 75%
- Population Hoechst High Intensity Objects (%) [3, 5]: 3% and 1%
- Population Membrane Permeable-Phenotype (%) [3, 5]: 9%
- Population Mitochondria Different-Phenotype (%) [3, 5]: 5% and 0%
- Population Mitotic Cells (%) [3, 5]: 11% and 0%
- Population Normal (%) [3, 5]: 96% and 98%
- Population Pyknosed Nuclei (%) [3, 5]: 5% and 4%
- Population Tubulin-Different-Phenotype (%) [3, 5]: 4% and 6%
- Total Cell Count [3, 5]: 322 and 145
- Population Apoptotic (%) [3, 6]: 87% and 84%
- Population Fragmented Nuclei (%) [3, 6]: 22% and 20%
- Population Healthy Nuclei (%) [3, 6]: 64% and 68%
- Population Hoechst High Intensity Objects (%) [3, 6]: 2% and 1%
- Population Membrane Permeable-Phenotype (%) [3, 6]: 2% and 1%
- Population Mitochondria Different-Phenotype (%) [3, 6]: 1%
- Population Mitotic Cells (%) [3, 6]: 12% and 15%
- Population Normal (%) [3, 6]: 97% and 98%
- Population Pyknosed Nuclei (%) [3, 6]: 12% and 11%
- Population Tubulin-Different-Phenotype (%) [3, 6]: 1% and 0%
- Total Cell Count [3, 6]: 269 and 119
- Population Apoptotic (%) [3, 7]: 85% and 88%
- Population Fragmented Nuclei (%) [3, 7]: 26% and 18%
- Population Healthy Nuclei (%) [3, 7]: 66% and 75%
- Population Hoechst High Intensity Objects (%) [3, 7]: 2% and 3%
- Population Membrane Permeable-Phenotype (%) [3, 7]: 6% and 9%
- Population Mitochondria Different-Phenotype (%) [3, 7]: 6% and 2%
- Population Mitotic Cells (%) [3, 7]: 14% and 11%
- Population Normal (%) [3, 7]: 97% and 96%
- Population Pyknosed Nuclei (%) [3, 7]: 6% and 5%
- Population Tubulin-Different-Phenotype (%) [3, 7]: 4% and 5%
- Total Cell Count [3, 7]: 341 and 164
- Population Apoptotic (%) [3, 8]: 88% and 92%
- Population Fragmented Nuclei (%) [3, 8]: 18% and 21%
- Population Healthy Nuclei (%) [3, 8]: 70% and 71%
- Population Hoechst High Intensity Objects (%) [3, 8]: 1% and 0%
- Population Membrane Permeable-Phenotype (%) [3, 8]: 3%
- Population Mitochondria Different-Phenotype (%) [3, 8]: 1%
- Population Mitotic Cells (%) [3, 8]: 11% and 7%
- Population Normal (%) [3, 8]: 98% and 100%
- Population Pyknosed Nuclei (%) [3, 8]: 11% and 7%
- Population Tubulin-Different-Phenotype (%) [3, 8]: 1% and 3%
- Total Cell Count [3, 8]: 382 and 185
- Population Apoptotic (%) [3, 9]: 89% and 85%
- Population Fragmented Nuclei (%) [3, 9]: 23% and 12%
- Population Healthy Nuclei (%) [3, 9]: 67% and 81%
- Population Hoechst High Intensity Objects (%) [3, 9]: 2% and 0%
- Population Membrane Permeable-Phenotype (%) [3, 9]: 5% and 4%
- Population Mitochondria Different-Phenotype (%) [3, 9]: 1% and 3%
- Population Mitotic Cells (%) [3, 9]: 10% and 14%
- Population Normal (%) [3, 9]: 97% and 99%
- Population Pyknosed Nuclei (%) [3, 9]: 8% and 6%
- Population Tubulin-Different-Phenotype (%) [3, 9]: 2% and 3%
- Total Cell Count [3, 9]: 462 and 231

— ChEMBL document CHEMBL5724801, “EUbOPEN Chemogenomics Library - Multiplex” (2024)
